MPTP inh: blocks calcium-induced mitochondrial swelling; AID 602449; inhibition, % at 10 µM; actives 1.4% (n = 360,000); isolated mouse mitochondria, Ca2+ swelling absorbance, 30 min;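 active = inhibition of 50% or more, scaled per plate between neutral and stimulator controls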;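 also: 0% = DMSO wells given calcium and 100% = 1 mM EGTA wells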
Lipid droplet: modulators of hepatic lipid droplet formation; AML12 mouse hepatocytes, oleate lipid droplets, BODIPY imaging; inhibition, % at 6.5 µM; actives 0.4% (n = 240,000);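 active = lipid droplet intensity inhibited by at least 50%, with more than 500 cells counted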
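Material – AML12 mouse liver cells · Also added – oleate loading, 100 µM · Compound dosing – 6.5 µM single-point dosing · Times – overnight treatment with compound plus oleate · Measured by – fluorescence imaging, 20x objective, two fields per well · Read-out – percent inhibition of filter-corrected integrated lipid droplet intensity per well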
Redox H2O2 prof: compounds producing H2O2 with reducing agent – biochemical, NIH compound library profiling, artefact control for MLSCN library redox annotation, primary screen; actives 0.03% (n = 200,000); activation, % at 10 µM; DTT-dependent redox cycling H2O2, phenol red/HRP absorbance; 100% = 100 µM peroxide control, 0% = buffer;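 active = activation of at least 50% relative to the plate's high and low controls in the primary single-dose screen; inactive = activation below 50%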;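 also: compound incubated with DTT at 0.8 mM final as the reducing agent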
L major viab: Leishmania major promastigote growth inhibition | Leishmania major promastigotes, resazurin fluorescence viability | inhibition, % at 10 µM | actives 9% (n = 200,000); in the data active = inhibition above about 50%;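 also: promastigotes grown with compound for 44 hours at 28 °C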
T cruzi repl: blocks replication of Trypanosoma cruzi; T. cruzi beta-gal in NIH3T3, luminescence, 90 h; inhibition, % (no concentration beside the values); actives 1.4% (n = 300,000); AID 1885;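 active = mean inhibition across valid replicates above about 55%, limit read from the data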;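 also: signal also drops with host cell toxicity which is not excluded here; 0% = plate median of DMSO wells and 100% = zero luminescence signal; higher percent means less beta-gal luminescence so fewer parasites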
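Assay system: NIH/3T3 host cells with β-galactosidase reporter T. cruzi; input: 5,000 host fibroblasts per well; compound: single 50 nL compound addition per well in DMSO; timing: ≥90 h infection period, 3 h prior cell attachment; measured by: GalScreen β-gal luminescence, detergent lysis, 60 min; evaluation: percent inhibition of parasite-derived β-gal signal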
* hit, by the source's call; ? = inconclusive; . = no result shown. The full list was thinned out, with hits kept by preference.

SMILES | MPTP inh | Lipid droplet | Redox H2O2 prof | L major viab | T cruzi repl
COc1ccc(C(=O)N2CCNC(=O)C2CC(=O)Nc2ccc(C)cc2)cc1 (stereo unspecified) | -0.3 | 3.2 | -0.3 | 99.6* | -7.2
Cc1ccc(O)c(NC(=O)c2cc(-c3ccccc3Cl)on2)c1 | 1.0 | 2.5 | . | . | -9.4
O=C(N/N=C/c1ccccc1)c1cccc2ccccc12 | 1.5 | . | . | . | 5.2
CN=CC1=C(O)c2ccccc2C1=O | -1.5 | . | -1.3 | -3.5 | -7.1
COc1cc(C2C(C#N)=C(N)Oc3c2ccc2ccccc32)ccc1OCC(=O)Nc1ccc(C)cc1 (stereo unspecified) | 0.4 | -63.9 | 0.2 | 69.1* | -0.2
CC(C)(C)c1ccc(S(=O)(=O)N2CCCCC2)cc1 | -1.8 | -22.8 | -0.4 | 92.3* | 24.0
COc1ccc2nc(NC(=O)Cc3cccs3)sc2c1 | 0.1 | -1.8 | 0.1 | 58.7* | 24.1
N#Cc1c(NCCN)nc(-c2ccccc2)c2c1CCCC2 | 0.9 | 16.0 | 0.2 | 84.5* | 15.1
O=C(CN(C(=O)c1cccc([N+](=O)[O-])c1)C1CCCCC1)Nc1ccc(Cl)c([N+](=O)[O-])c1 | 45.0 | -5.9 | 0.1 | 70.2* | 7.8
COc1ccc(NS(=O)(=O)c2ccc(NC(=O)c3ccc(CN4CCOCC4)cc3)cc2)cc1 | 4.1 | 16.6 | 0.0 | 12.6 | -34.0
Cc1c(/C=N\NC(=O)C2COc3ccc(C(C)(C)C)cc3O2)c2ccccc2n1C (stereo unspecified) | 1.5 | 1.8 | 0.3 | 10.4 | 65.8*
Cc1cccc(NC(=O)C2(C)CC3c4ccccc4C2c2ccccc23)c1C (stereo unspecified) | -1.3 | -11.3 | 0.3 | 71.2* | 26.0
CCOC(=O)N1CCC(N2Cc3cccc(C(=O)NCc4ccc(OC)cc4)c3C2=O)CC1 | . | 2.2 | 0.5 | 70.0* | 16.5
COCCN1C[C@@H](CO)O[C@@H](n2cnc3c(NCC(C)C)ncnc32)C1 | -1.6 | . | . | . | .
N=C(N)Cc1ccccc1Sc1ccccc1 | 0.5 | 9.1 | 0.3 | 98.1* | 4.0
Cc1cccc(C)c1NC(=O)NC1(C(=O)N2CCOCC2)CCCCC1 | -1.4 | -5.2 | 0.2 | -6.5 | 10.1
Brc1cccc(OCCCCN2CCCCC2)c1 | 9.5 | -30.3 | -0.3 | 98.1* | 23.1
O=C(O)COC(=O)Cc1ccccc1Nc1c(Cl)cccc1Cl | -2.8 | -8.8 | . | . | -8.3
CSC1=NCCN1C(=O)C(C)(C)Oc1ccc(Cl)cc1 | 0.3 | . | -1.2 | 30.3 | 5.6
CCn1c(SCC(=O)N2c3ccccc3CCc3ccccc32)nc2c1c(=O)n(C)c(=O)n2C | -1.3 | . | 3.1 | 59.9* | 45.4
CCc1cc(C(=O)N(CCCOC)c2c(N)n(Cc3ccccc3)c(=O)[nH]c2=O)sc1C | -0.8 | . | . | . | 2.9
CCc1ccc(NC(=O)CN(c2ccc3c(c2)OCO3)S(=O)(=O)c2c(C)noc2C)cc1 | 0.5 | . | -0.1 | 3.8 | 14.8
COc1ccc(CN2CCN(c3ncnc4scc(-c5ccc(F)cc5)c34)CC2)cc1 | -0.4 | -24.8 | . | . | 11.9
COc1ccc(-n2c(N3CCN(C)CC3)nc3sc4c(c3c2=O)CCCCC4)cc1 | -5.3 | -11.6 | -2.5 | 99.5* | 51.7
CC(C)Cc1ccc(-c2cc3nc(NCCc4ccc(S(N)(=O)=O)cc4)ccn3n2)cc1 | 1.8 | . | . | . | .
SMILES | MPTP inh | Lipid droplet | Redox H2O2 prof | L major viab | T cruzi repl
Cn1ccnc1SCC(=O)Nc1ccc(Cl)cn1 | 2.4 | 0.2 | -2.0 | 5.2 | -2.2
CC(C)(C)C(=O)Nc1cc(S(=O)(=O)Nc2ccc(Cl)cc2)ccc1Cl | 14.4 | -27.2 | 0.0 | 75.5* | -7.1
CC1CCC2(CC1)NC(=O)N(CC(=O)N1CCOCC1)C2=O (stereo unspecified) | -1.1 | . | . | . | .
OCCNCc1cc(Br)ccc1OCc1ccccc1Cl | 3.0 | -24.2 | 0.3 | 12.5 | -3.3
O=C(c1ccc(COc2ccccc2Cl)o1)N1CCN(Cc2ccc3c(c2)OCO3)CC1 | 0.5 | -19.7 | -0.5 | 90.4* | 3.3
COc1ccc(CNC(=O)C2CCC(CNc3nc(=S)[nH]c4ccccc34)CC2)cc1 (stereo unspecified) | . | -12.3 | -0.5 | 7.1 | 6.5
Cc1nnc(Sc2cc(C(=O)NCCCN(C)Cc3ccccc3)c3ccccc3n2)s1 | 0.7 | -16.6 | 0.1 | 2.4 | 63.8*
Cc1ccc2[nH]c(=O)c(CN(CC3CCCO3)C(=O)c3ccncc3)cc2c1 (stereo unspecified) | 1.2 | -13.9 | -0.9 | 70.0* | -6.2
Cc1ccn2c(Nc3ccccc3C)c(-c3ccccn3)nc2c1 | 1.3 | -2.1 | -0.6 | 100.7* | 49.6
O=C(CSc1nnc(SCc2ccc(Cl)cc2)s1)N/N=C/c1ccccc1C(=O)O | 2.6 | -8.2 | . | . | 5.5
C1=C[C@H]2CCCN3CC[C@@H]([C@@H]2[C@]32CO2)[C@H]1CCOCc1ccccc1 | 1.6 | . | . | . | .
Cc1ccn2c(Nc3ccccc3)c(-c3ccccn3)nc2c1 | 2.4 | 2.5 | -1.3 | 100.6* | 61.7*
Cc1ccc(C(=O)/C=C/c2ccc3c(c2)OCO3)o1 | 0.2 | 13.2 | -1.3 | 43.1 | -15.3
Cc1ccc(N2CC(C(=O)NCCN3CCOCC3)CC2=O)cc1C (stereo unspecified) | 0.0 | 9.0 | . | . | -9.4
CCc1ccccc1NC(=S)N(Cc1cccnc1)Cc1ccco1 | -0.7 | -0.3 | -0.4 | 98.8* | ?
C/C(=N\NC(=O)COc1cccc(Br)c1)c1ccc2c(c1)OCCO2 | -0.5 | . | . | . | .
Cc1cc(C)n(-c2nc(SCCN(C)C)c3c4c(sc3n2)CCCC4)n1 | 5.2 | . | -4.3 | 100.5* | 41.0
Cc1ccc(N(C)C(=O)CN(C)S(=O)(=O)c2ccc3c(c2)n(C)c(=O)c(=O)n3C)cc1 | 0.8 | -24.3 | . | . | -8.9
Cc1ccc(-c2nn(-c3ccccc3)cc2C(N)=O)o1 | 2.5 | 7.4 | -0.3 | -4.0 | -3.5
COc1ccc(S(=O)(=O)/N=C2\C=C(Nc3ccc(O)cc3)C(=O)c3ccccc32)cc1 | 10.2 | -53.3 | . | . | 67.1*
O=C(C[n+]1cccc(/C=N/O)c1)NC(=O)Nc1ccccc1 | 0.4 | . | . | . | .
N#Cc1c(N2CCN(C(=O)c3ccccc3)CC2)nc(-c2ccccc2)c2c1CCCC2 | 3.4 | -30.7 | 0.1 | 75.1* | 23.4
CCN(CC)CCOC(=O)c1ccc(NC(=O)/C=C/c2cccs2)cc1 | 0.4 | -4.5 | 0.3 | 69.0* | 31.5
O=C(/C=C/c1ccc(Cl)cc1)NCc1cccs1 | 0.6 | -4.2 | -0.3 | 53.2* | -6.0
COC(=O)c1ccc(OCCN2CCCCCC2)cc1 | 1.2 | 6.5 | -1.2 | 87.7* | 12.6
CCCNC(=O)C1(C)CCCN(Cc2c3ccccc3nn2C)C1 (stereo unspecified) | -0.7 | . | . | . | .
Cc1cc(C(=O)Cn2c(CO)nc3ccccc32)c(C)n1C | 0.3 | 1.5 | . | . | 18.2

Source: PubChem (several laboratories)
